Here are results for three compounds from publication PMC6045484 (ACS Omega, 2018).

Values after ≈ are worked out from the molar mass of the structure shown.

Data set [1] concerns CQ-sensitive (CQS) and CQ-resistant (CQR) strains. As to conditions: strain not stated ref 11; cited from earlier work.
Data set [2] deals with multidrug-resistant P. yoelii nigeriensis. As to the kind of experiment: blood-schizontocidal activity against P. yoelii nigeriensis infection in mice. As to conditions: Swiss mice. The data set is classed as in vivo, Plasmodium yoelii nigeriensis. Put shortly: (§1)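 Swiss mice of either sex (about 15–20 g, same age), six per group, inoculated intraperitoneally on day 0 with 1 × 10^7 infected erythrocytes from a donor mouse. Oral test compound at 100, 50, 25 or 10 mg/kg, CQ diphosphate (10 mg/kg/day × 4) or vehicle started 4 h later, on D0 to D+3. Giemsa tail-blood smears on D+4 and D+7. Curative: parasites eliminated, no relapse, all mice surviving to D+60.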

Another data set concerns P. falciparum (W2). As to the kind of experiment: in vitro antimalarial activity, plasmodial LDH. As to conditions: Plasmodium falciparum, W2, 72 h, read-out: P. falciparum (W2) IC50, CQ-resistant W2 strain, 72 h. Format: cell-based, Plasmodium falciparum. The procedure, abridged: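 P. falciparum-infected erythrocytes (2% parasitemia, 2% hematocrit) in RPMI 1640 with 10% human serum and 60 μg/mL amikacin. Exposed to test compound dilutions for 72 h at 37 °C under 90% N2/5% O2/5% CO2. LDH measured with Malstat reagent (30 min, room temperature), then NBT/PES for 1 h in the dark, stopped with 5% acetic acid, read at 650 nm. IC50 from dose-response curves.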

In another data set the test system is P. falciparum (D6). Kind of data set: in vitro antimalarial activity, plasmodial LDH. Format: cell-based, Plasmodium falciparum. Particulars: Plasmodium falciparum, D6, 72 h, read-out: P. falciparum (D6) IC50.
The test system of data set [3] is P. berghei (sensitive strain). As to the kind of experiment: blood-schizontocidal activity against P. berghei infection in mice. Format: in vivo, Plasmodium berghei. Particulars: Swiss mice. Put shortly:
as §1

The next data set concerns C. neoformans ATCC90113. Kind of data set: in vitro antifungal activity. As to conditions: Cryptococcus neoformans. Format: cell-based, Cryptococcus neoformans. The procedure, abridged: (§2)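 Modified NCCLS broth method in Sabouraud dextrose. Inoculum set by OD630 to 1.5 × 10^3 CFU/mL. Test compound serially diluted in 20% DMSO/saline, duplicate wells, up to 20 μg/mL. Incubated 70–74 h at 35 °C; 530 nm read before and after. IC50 is 50% growth inhibition; MIC is no detectable growth. MFC from clear wells subcultured on agar. Amphotericin B control.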

The next data set concerns C. krusei ATCC6258. As to the kind of experiment: in vitro antifungal activity. Format: cell-based, Candida krusei. The procedure, abridged:
as §2

In another data set the test system is C. glabrata ATCC90030. As to the kind of experiment: in vitro antifungal activity. Format: cell-based, Candida glabrata. Put shortly:
as §2

Data set [4] relates to L. donovani promastigotes. As to the kind of experiment: in vitro antileishmanial activity, alamarBlue assay. The data set is classed as cell-based, Leishmania donovani. As to conditions: Leishmania donovani, 48 h. (The colour change of resazurin is a common sign of viable cells or microbes.)
The next data set has as its system C. albicans ATCC90028. Kind of data set: in vitro antifungal activity. Format: cell-based, Candida albicans. Put shortly:
as §2

A further data set concerns MRSA (ATCC33591). Kind of data set: in vitro antibacterial activity. Format: cell-based, methicillin-resistant Staphylococcus aureus. As to conditions: Staphylococcus aureus, ATCC33591|MRSA, read-out: MIC, MRSA. The procedure, abridged: (§3)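 Test compound serially diluted in 20% DMSO/saline and plated in duplicate, up to 20 μg/mL. Inoculum in cation-adjusted Mueller–Hinton broth, pH 7.3, set by OD630 to 5 × 10^5 CFU/mL. Incubated 16–20 h at 35 °C; 530 nm read before and after. IC50 is 50% growth inhibition; MIC is no detectable growth. MBC from clear wells subcultured on agar. Ciprofloxacin control.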

Another data set deals with SA (ATCC29213). Kind of data set: in vitro antibacterial activity. Particulars: Staphylococcus aureus. Format: cell-based. The procedure, abridged: as §3
The subject of another data set is A. fumigatus ATCC 90906. As to the kind of experiment: in vitro antifungal activity. Format: cell-based, Aspergillus fumigatus. Particulars: Aspergillus fumigatus. Put shortly: as §2
In data set [5] the test system is M. intracellulare (ATCC23068). Kind of data set: in vitro antibacterial activity, modified alamarBlue procedure. Format: cell-based, Mycobacterium intracellulare. As to conditions: Mycobacterium intracellulare. The procedure, abridged:
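Modified alamarBlue microplate method. Test compound serially diluted in 20% DMSO/saline, duplicate wells, up to 20 μg/mL. Inoculum 2.0 × 10^6 CFU/mL in Middlebrook 7H9 with OADC, pH 7.3, containing 5% alamarBlue. Incubated 70–74 h at 37 °C, 10% CO2; fluorescence 544ex/590em read before and after. MIC: no blue-to-pink change. MBC by subculturing blue wells on agar. Ciprofloxacin control.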

In data set [6] the test system is SK-MEL, KB, BT-549, SK-OV-3, VERO and LLC-PK1 cells. As to the kind of experiment: cytotoxicity, neutral red uptake assay. The data set is classed as cell-based, mammalian. As to conditions: highest test concentration 4760 ng/mL. Put shortly:
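Cells seeded at 25 000/well and allowed 24 h to reach confluence. Test compound was then added and incubated 48 h. Viable cells were counted by a modified neutral red uptake method. The panel was four human cancer lines and two noncancerous mammalian kidney lines. Doxorubicin served as positive control and DMSO as negative control.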

Regarding `COc1cc(NC(C)CCCN)c2nc(C(C)(C)C)ccc2c1` (centres unmarked) [2-tert-butylprimaquine], the “in vitro antimalarial activity IC50” value in [1] was 0.039 µg/mL.

As to `CCN(CC)CCCC(C)Nc1ccnc2cc(Cl)ccc12` (centres unmarked) [CQ, chloroquine, reference compound], the “P. yoelii nigeriensis blood-schizontocidal activity (mice cured/treated)” value in data set [2] (25 mg/kg/day × 4, oral) is “inactive (0/6)”; in data set [2] (50 mg/kg/day × 4, oral) it was “inactive (0/6)”; in data set [2] (100 mg/kg/day × 4, oral), “inactive (0/6)”. In addition, the IC50 was 0.14 µg/mL (≈ 0.438 µM) in the data set on P. falciparum (W2) and 0.015 µg/mL (≈ 0.0469 µM) in the data set on P. falciparum (D6). For the same compound, the “in vitro antimalarial activity IC50” value in data set [1] is 0.113 µg/mL. For the same compound, the “P. berghei blood-schizontocidal activity (mice cured/treated)” value is on record as “active (2/6)” in data set [3] (10 mg/kg/day × 4, oral); “curative (6/6)” in data set [3] (25 mg/kg/day × 4, oral); “curative (6/6)” in [3] (50 mg/kg/day × 4, oral); “curative (6/6)” in data set [3] (100 mg/kg/day × 4, oral).

One may read the MFC as the smallest concentration meeting the test's criterion for killing the fungus. A word on the MIC: it is the lowest concentration that inhibits growth of the organism. For orientation: IC90 means the concentration at which the effect reaches the 90% level. Take `CCCCCCCOc1c(OC)cc(NC(C)CCCN)c2nc(C(C)(C)C)ccc12` (centres unmarked) [compound 48, N^4-(2-tert-Butyl-5-(heptyloxy)-6-methoxyquinolin-8-yl)pentane-1,4-diamine]: the IC50 in the data set on C. neoformans ATCC90113 (ATCC90113, read-out: C. neoformans IC50) turned out to be 2.07 µg/mL (≈ 4.82 µM); in the data set on P. falciparum (W2), 0.037 µg/mL (≈ 0.0861 µM); in the data set on P. falciparum (D6) it was 0.05 µg/mL (≈ 0.116 µM); in data set [4] (read-out: L. donovani IC50, promastigotes, 48 h), 5 µg/mL (≈ 11.6 µM); in the data set with C. albicans ATCC90028 (Candida albicans, ATCC90028, read-out: C. albicans IC50), 4.93 µg/mL (≈ 11.5 µM); in the data set with SA (ATCC29213) (ATCC29213, read-out: IC50 (concentration that affords 50% growth inhibition), SA), 2.77 µg/mL (≈ 6.45 µM). For the same compound, the IC50 in the data set on A. fumigatus ATCC 90906 (ATCC90906, read-out: A. fumigatus IC50) is 6 µg/mL (≈ 14 µM); in [5] (ATCC23068, read-out: IC50 (concentration that affords 50% growth inhibition), M. intracellulare), 3.72 µg/mL (≈ 8.66 µM). For the same compound, the minimum fungicidal concentration (MFC) was 2.5 µg/mL (≈ 5.82 µM) with C. neoformans ATCC90113 (ATCC90113, read-out: C. neoformans MFC) and over 20 µg/mL in the data set on A. fumigatus ATCC 90906 (ATCC90906, read-out: A. fumigatus MFC). Further, the MIC in the data set on C. neoformans ATCC90113 (ATCC90113, read-out: C. neoformans MIC) is 2.5 µg/mL (≈ 5.82 µM); with C. albicans ATCC90028 (Candida albicans, ATCC90028, read-out: C. albicans MIC), 10 µg/mL (≈ 23.3 µM); in the data set on MRSA (ATCC33591) it was 5 µg/mL (≈ 11.6 µM); in the data set with SA (ATCC29213) (ATCC29213, read-out: MIC, SA), 5 µg/mL (≈ 11.6 µM); with A. fumigatus ATCC 90906 (ATCC90906, read-out: A. fumigatus MIC), over 20 µg/mL; in data set [5] (ATCC23068, read-out: MIC, M. intracellulare) it was 5 µg/mL (≈ 11.6 µM). Also, the “C. krusei MFC” value in the data set on C. krusei ATCC6258 is 5.00 µg/mL. The “C. krusei MIC” value with C. krusei ATCC6258 is 5.00 µg/mL. Further, the “P. yoelii nigeriensis blood-schizontocidal activity (mice cured/treated)” value is “inactive (0/6)” in [2] (25 mg/kg/day × 4, oral); “active (3/6)” in data set [2] (50 mg/kg/day × 4, oral); “active (4/6)” in data set [2] (100 mg/kg/day × 4, oral). Further, the “C. glabrata MFC” value with C. glabrata ATCC90030 is 5.00 µg/mL. In addition, the “C. glabrata MIC” value in the data set on C. glabrata ATCC90030 came out at 5.00 µg/mL. For the same compound, the IC90 in data set [4] (read-out: L. donovani IC90, promastigotes, 48 h) was over 40 µg/mL. Moreover, the “C. albicans MFC” value in the data set with C. albicans ATCC90028 stood at 10.00 µg/mL. Also, the “C. albicans MIC” value in the data set with C. albicans ATCC90028 came to 10.00 µg/mL. Further, the MBC with SA (ATCC29213) (ATCC29213, read-out: MBC (minimum bactericidal concentration), SA) stood at 20 µg/mL (≈ 46.5 µM); in data set [5] (ATCC23068, read-out: MBC (minimum bactericidal concentration), M. intracellulare) it was 5 µg/mL (≈ 11.6 µM). Further, in data set [6], the “cytotoxicity CTX” value is “NC (NC, not cytotoxic up to 4760 ng/mL (4.76 μg/mL))”. The “P. berghei blood-schizontocidal activity (mice cured/treated)” value is “active (4/6)” in data set [3] (10 mg/kg/day × 4, oral); “curative (6/6)” in [3] (25 mg/kg/day × 4, oral); “curative (6/6)” in data set [3] (50 mg/kg/day × 4, oral); “curative (6/6)” in data set [3] (100 mg/kg/day × 4, oral).
